The array DNA melting data of Ke et al. (doi:10.1101/2024.01.08.574731)

Legend:
[1] = folding enthalpy; higher = less favourable; fluorescence melt of hairpins on a sequencing array, two-state fit; settings: sodium 0.088 M
Method in brief: (§1)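 Folding enthalpy and melting temperature come from bootstrapped two-state fits to Cy3 fluorescence of library hairpins carrying annealed Cy3 and quencher oligos on a sequenced MiSeq flow cell. Imaging was done in 50 mM Na-HEPES pH 8.0, 25 mM NaCl, stepping by 2.5 °C up to 60 °C, and signals were normalised to pre-quench Cy3 and to control constructs. Results of four replicates were combined by inverse variance, and fitted temperatures were raised by 9.35 °C to match UV melts.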

[2] = melting temperature; fluorescence melt of hairpins on a sequencing array, two-state fit, raised by 9.35 °C to match UV melts; settings: sodium 0.088 M
Method in brief: as §1

Sequence | folding enthalpy [1] [kJ/mol] | Tm [2] [°C]
GTCCAACGAAAGTTTGAC (((.(((....))).))) | -116 | 42
GATTTTGGAAACAAAATC (((((((....))))))) | -194 | 51.7
GCCTGGGGAAACTCGGGC (((.(.(....).).))) | -133 | 46.7
GCACAGCGAAAGCTTGGC ((..(((....)))..)) | -64.5 | 47.5
GTGAGTGGAAACACTTGC (..((((....))))..) | -100 | 36.4
GCGTACGAAAGTAAACGC ((((((....)))..))) | -144 | 51.9
GATTAGCGAAAGCTTATC (((.(((....))).))) | -85.6 | 39.1
GGACATGGAAACATGCCC ((.((((....)))).)) | -98.1 | 47.4
GCAAGGCGAAAGCATAGC ((.(.((....)).).)) | -61.7 | 39.6
GCGATAAATCGC ((((....)))) | -80.8 | 49.8
GCGTTAGGAAACTAATGC ((.((((....)))).)) | -181 | 47.5
GGCACCGGAAACGGCGCC (((.(((....))).))) | -220 | 61.2
GGGGGACGAAAGTCTCCC (((.(((....))).))) | -144 | 66
GATCTAGTTCTAGATC ((((((....)))))) | -146 | 46.6
GAACACGAAAGTGTGTTC ((((((....)))..))) | -74.4 | 50
GTTCAAGGAAACTTGAGC (.(((((....))))).) | -94.3 | 40.1
GTTAGCGCGAAAGCGAAC (((..(((....)))))) | -28.6 | 27.7
GGACACGGAAACGTGCCC ((.((((....)))).)) | -117 | 54.5
GTTGGTGGAAACATCAGC (.((.((....)).)).) | -78.5 | 31.4
GCTCTGCGAAAGCTGTGC ((.(.((....)).).)) | -87.9 | 43.6
GAGTTTGGAAACGAACTC (((((.(....).))))) | -152 | 47.1
GCACCGCGAAAGCGCGGC ((..(((....)))..)) | -45.9 | 45
GGGAGAACGAAAGTTCCC (((..(((....)))))) | -71.4 | 47.7

Sequence | folding enthalpy [1] [kJ/mol] | Tm [2] [°C]
GCTCTGCGAAAGCTCAGC (((..((....))..))) | -62.4 | 35.5
GTTGCCCGAAAGGGTAAC (((.(((....))).))) | -132 | 60.9
GCATTGCGAAAGCAGTGC (((.(((....))).))) | -205 | 59.8
GATCCTGTGCAGGATC ((((((....)))))) | -181 | 55
GTGAGCGAAAGCTTTCAC ((((((....)))..))) | -44.8 | 32.3
GACTCCCGAAAGGGTGTC (((.(((....))).))) | -138 | 58.3
GCAGGTCGAAAGACATGC (((.(((....))).))) | -169 | 64.2
GCGTTACACGC ((((...)))) | -83 | 58.1
GCTGTGCGAAAGCGTAGC (((..((....))..))) | -73.8 | 49.5
GTGCCAGGAAACCGGCAC (((((.(....).))))) | -177 | 59.2
GGAACCCGAAAGGGGTCC (((.(((....))).))) | -127 | 68.2
GGGTCTGAAAAGACCC ((((((....)))))) | -109 | 68.4
GATCCATTGCTGGATC ((((((....)))))) | -153 | 50.8
GGTAATACGAAAGTAACC (((..(((....)))))) | -40.3 | 22.7
GCTCAGGCGAAAGCCAGC (((..(((....)))))) | -52.7 | 42.8
GATATCGGAAACGGTATC ((((.((....)).)))) | -125 | 44
GCATCAACGAAAGTTTGC (((..(((....)))))) | -70.9 | 30.8
GATCTTAGAGAAGATC ((((((....)))))) | -88.4 | 37.7
GGGGTACCGAAAGGTCCC (((..(((....)))))) | -115 | 56.7
GATCCGTCGGCGGATC ((((((....)))))) | -164 | 59
GATCCAGGAAACTGGATC (((((((....))))))) | -159 | 60.9
GGGTTCGAAAGAACGCCC ((((((....)))..))) | -46.8 | 50
GGAAGAGCGAAAGCTTCC (((..(((....)))))) | -67.2 | 43.8

Sequence | folding enthalpy [1] [kJ/mol] | Tm [2] [°C]
GAAGATGGAAACATCTTC (((((((....))))))) | -203 | 53.5
GCTGAGCGAAAGCTCTGC ((.((((....)))).)) | -132 | 66.4
GGATGCGAAAGCAGGTCC ((((((....)))..))) | -49.2 | 37.7
GACGAACCGAAAGGTGTC (((..(((....)))))) | -68.5 | 43.1
GCAGAGCGAAAGCAGTGC (((..((....))..))) | -63 | 45.8
GATCCAGGGGTGGATC ((((((....)))))) | -118 | 50.4
GATCGCTAGGCGATC ((((((...)))))) | -154 | 68.4
GCCAACTCGAAAGAGGGC (((..(((....)))))) | -84.5 | 47.3
GATCAACGATTTGATC ((((((....)))))) | -104 | 39.3
GTATGGGAAACCATAC ((((((....)))))) | -154 | 50.8
GCATCGCGAAAGCCAAGC ((.(.((....)).).)) | -38.5 | 27.5
GAAGACACGAAAGTGTTC (((..(((....)))))) | -42.3 | 31.9
GCCAGGCGAAAGCGTTGC ((.(.((....)).).)) | -69.7 | 34.2
GATCCCGAAAGGGGCATC ((((((....)))..))) | -48.4 | 35.6
GCACGTCCGAAAGGATGC (((..(((....)))))) | -49.9 | 36.8
GGGTATGGAAACGTACCC (((((.(....).))))) | -178 | 50.1
CGACTCCGGAAACGGTCG (((..(((....)))))) | -101 | 38.4
GTCAGAGGAAACTCTGGC (.(((((....))))).) | -127 | 50.3
GGCAGAGGAAACTCTGTC (.(((((....))))).) | -129 | 49.7
GGGAATGAAAATTCCC ((((((....)))))) | -170 | 56
GTTTCCACGAAAGTGAAC (((..(((....)))))) | -36.1 | 27.2
GCCAGTGGAAACGTTGGC ((((..(....)..)))) | -102 | 48.2
GGTGGAGAAATCCACC ((((((....)))))) | -138 | 59.8

Sequence | folding enthalpy [1] [kJ/mol] | Tm [2] [°C]
GAGCCTGGAAACGGGCTC (((((.(....).))))) | -200 | 58.9
GTGAGCGAAAGCTCCAC ((((((....))).))) | -47.2 | 48.3
GACACCGAAAGGTCTGTC ((((((....)))..))) | -69.2 | 35.2
GCTGCCGAAAGGCCAAGC ((((((....)))..))) | -64.9 | 46.3
GATCGTTAAAACGATC ((((((....)))))) | -149 | 54.5
GCGGTGCTCCGC ((((....)))) | -77.7 | 56.1
GCCGTAGGAAACTGTGGC (((..((....))..))) | -47.7 | 43.3
GAGGTCGGAAACGATCTC (((.(((....))).))) | -183 | 52.5
GCGCCACGAAAGTGCCGC (((.(((....))).))) | -113 | 56.3
GGTGGCGGAAACGTCACC ((((.((....)).)))) | -202 | 63.3
GATAGCCGAAAGGCGATC (((.(((....))).))) | -74.9 | 58.8
GCTAGGCGAAAGCCTGGC ((.((((....)))).)) | -88.5 | 68.2
GAGCGAGGAAACTCACTC (((.(((....))).))) | -130 | 42.1
GCCAGGCGAAAGCTTAGC ((.(.((....)).).)) | -45.4 | 32.3
GATCAAAAGTTTGATC ((((((....)))))) | -116 | 42.4
GATCTGAGCGCAGATC ((((((....)))))) | -103 | 48.5
GTCGAGGGAAACTTCGGC (.(((.(....).))).) | -103 | 36.4
GCTATGCGAAAGCACTGC ((..(((....)))..)) | -64 | 36.3
GATCAGATAGCTGATC ((((((....)))))) | -159 | 46.8
GTGAGGGGAAACCCTTAC ((.((((....)))).)) | -112 | 44.5
GTTGTTGGAAACAACAGC (.(((((....))))).) | -55.3 | 52.8
GCGGTCGGAAACGACCAC (.(((((....))))).) | -48.5 | 48.4
GATCTCACCTGAGATC ((((((....)))))) | -184 | 53.5
